Data published in ChEMBL document CHEMBL2380281, “Synthesis of proline analogues as potent and selective cathepsin S inhibitors” (Bioorg Med Chem Lett, 2013).
One block for each compound: values may come before it. Activity calls are given as the source filed them. The rule behind the calls is not given here.

Tests used:
Cathepsin S [1] = biological target: T1, Cathepsin S (Homo sapiens, UniProt P25774); assay: Inhibition of human cathepsin-S
Cathepsin K = biological target: T2, Cathepsin K (Homo sapiens, UniProt P43235); assay: Inhibition of human cathepsin-K
T2 sequence (P43235 whole entry): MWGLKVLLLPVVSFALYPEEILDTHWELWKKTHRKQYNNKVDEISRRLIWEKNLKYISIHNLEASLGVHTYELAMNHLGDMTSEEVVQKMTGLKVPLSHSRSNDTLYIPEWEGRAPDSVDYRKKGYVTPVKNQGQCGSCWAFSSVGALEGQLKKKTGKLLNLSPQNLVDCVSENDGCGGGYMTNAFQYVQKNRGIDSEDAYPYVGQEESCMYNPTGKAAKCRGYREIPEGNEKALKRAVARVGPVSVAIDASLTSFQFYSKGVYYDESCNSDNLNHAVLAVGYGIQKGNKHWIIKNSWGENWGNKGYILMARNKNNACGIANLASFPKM
In short: (§1)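 Human cathepsin B and K activity measured with a SensoLyte 520 cathepsin activity assay kit; LHVS as pan-cathepsin positive control.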

Cathepsin B = Cathepsin B (Homo sapiens, UniProt P07858); assay: Inhibition of human cathepsin-B; in short: as §1
Mus musculus = assay: Antiarthritic activity in DBA1/J mouse assessed as decrease in collagen-induced arthritis score and degree of paw swelling at 30 mg/kg, po qd for 14 days; format: functional, organism-based; parameters: dose 30 mg/kg
In short: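 Male DBA1/J mice (8 weeks, n = 7/group) immunized intradermally at tail base with bovine type II collagen in complete Freund's adjuvant, boosted 3 weeks later with collagen in incomplete Freund's adjuvant. Oral dosing once daily at 30 mg/kg in 10% hydroxypropyl-β-cyclodextrin/water, or vehicle, for 14 days. Arthritis score and paw swelling graded per paw every 2–3 days for 2 weeks from day 10 post-boost.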

[2] = Oral bioavailability in beagle dog at 10 mg/kg; format: ADME, organism-based, Canis lupus familiaris; conditions: in vivo
In short: (§2)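 Male beagle dogs aged 14 months dosed once, 10 mg/kg orally or 1 mg/kg intravenously, n = 3 per route; pharmacokinetic parameters calculated.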

[3] = Cmax in beagle dog at 1 mg/kg, iv and 10 mg/kg, po; format: ADME, organism-based, Canis lupus familiaris; conditions: in vivo; in short: as §2
[4] = Half life in beagle dog at 1 mg/kg, iv and 10 mg/kg, po; format: ADME, organism-based, Canis lupus familiaris; conditions: in vivo; in short: as §2
[5] = AUC (0 to 24 hrs) in beagle dog at 1 mg/kg, iv and 10 mg/kg, po; format: ADME, organism-based, Canis lupus familiaris; conditions: plasma; in short: as §2
[6] = Oral bioavailability in Sprague-Dawley rat at 10 mg/kg; format: ADME, organism-based; conditions: in vivo
In short: (§3)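 Male Sprague–Dawley rats, 7 weeks of age, received one oral dose of 10 mg/kg or one intravenous dose of 5 mg/kg (n = 3 each); pharmacokinetic parameters determined.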

[7] = Half life in Sprague-Dawley rat at 5 mg/kg, iv and 10 mg/kg, po; format: ADME, organism-based; conditions: in vivo; in short: as §3
[8] = Cmax in Sprague-Dawley rat at 5 mg/kg, iv and 10 mg/kg, po; format: ADME, organism-based; conditions: in vivo; in short: as §3
[9] = AUC (0 to 24 hrs) in Sprague-Dawley rat at 5 mg/kg, iv and 10 mg/kg, po; format: ADME, organism-based; conditions: plasma; in short: as §3
[10] = Oral bioavailability in ICR mouse at 10 mg/kg; format: ADME, organism-based; conditions: in vivo
In short: (§4)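 Single dose given orally (10 mg/kg) or intravenously (5 mg/kg) to male ICR mice, 7 weeks old, n = 3 per route; pharmacokinetic parameters derived from these dosings.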

[11] = Half life in ICR mouse at 5 mg/kg, iv and 10 mg/kg, po; format: ADME, organism-based; conditions: in vivo; in short: as §4
[12] = Cmax in ICR mouse at 5 mg/kg, iv and 10 mg/kg, po; format: ADME, organism-based; conditions: in vivo; in short: as §4
[13] = AUC (0 to 24 hrs) in ICR mouse at 5 mg/kg, iv and 10 mg/kg, po; format: ADME, organism-based; conditions: plasma; in short: as §4
Cytochrome P450 2D6 = Cytochrome P450 2D6 (Homo sapiens, UniProt P10635); assay: Inhibition of CYP2D6 (unknown origin) by fluorescence detection method; format: ADME
Chain of Cytochrome P450 2D6 (P10635 whole entry): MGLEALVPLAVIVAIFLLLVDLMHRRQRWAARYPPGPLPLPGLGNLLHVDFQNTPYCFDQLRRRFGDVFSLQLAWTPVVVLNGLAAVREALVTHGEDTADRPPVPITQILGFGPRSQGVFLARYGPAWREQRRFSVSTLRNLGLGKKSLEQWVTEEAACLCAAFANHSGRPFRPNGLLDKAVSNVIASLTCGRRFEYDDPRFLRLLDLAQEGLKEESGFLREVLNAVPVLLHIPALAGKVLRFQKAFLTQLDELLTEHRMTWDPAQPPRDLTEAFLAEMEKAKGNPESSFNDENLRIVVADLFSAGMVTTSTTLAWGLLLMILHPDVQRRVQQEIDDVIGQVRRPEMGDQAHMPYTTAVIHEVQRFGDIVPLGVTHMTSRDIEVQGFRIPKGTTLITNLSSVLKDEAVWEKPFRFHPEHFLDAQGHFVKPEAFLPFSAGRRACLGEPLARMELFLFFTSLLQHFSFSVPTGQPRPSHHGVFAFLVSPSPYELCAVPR

Cytochrome P450 2C19 = Cytochrome P450 2C19 (Homo sapiens, UniProt P33261); assay: Inhibition of CYP2C19 (unknown origin) by fluorescence detection method; format: ADME
Chain of Cytochrome P450 2C19 (P33261 whole entry): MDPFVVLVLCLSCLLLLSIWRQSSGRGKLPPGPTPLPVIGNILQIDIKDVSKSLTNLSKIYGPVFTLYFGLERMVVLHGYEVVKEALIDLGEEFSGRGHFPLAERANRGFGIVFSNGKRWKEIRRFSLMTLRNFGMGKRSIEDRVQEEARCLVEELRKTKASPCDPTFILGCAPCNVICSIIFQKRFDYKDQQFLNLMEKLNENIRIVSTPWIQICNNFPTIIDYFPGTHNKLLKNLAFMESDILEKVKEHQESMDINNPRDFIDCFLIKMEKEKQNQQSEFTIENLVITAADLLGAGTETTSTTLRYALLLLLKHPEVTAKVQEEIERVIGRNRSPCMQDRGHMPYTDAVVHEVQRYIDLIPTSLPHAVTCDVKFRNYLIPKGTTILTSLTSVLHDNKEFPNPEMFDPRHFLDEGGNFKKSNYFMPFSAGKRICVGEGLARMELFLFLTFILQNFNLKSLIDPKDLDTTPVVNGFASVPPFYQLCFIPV

Cytochrome P450 1A2 = biological target: T3, Cytochrome P450 1A2 (Homo sapiens, UniProt P05177); assay: Inhibition of CYP1A2 (unknown origin) by fluorescence detection method; format: ADME
T3 sequence (P05177 whole entry): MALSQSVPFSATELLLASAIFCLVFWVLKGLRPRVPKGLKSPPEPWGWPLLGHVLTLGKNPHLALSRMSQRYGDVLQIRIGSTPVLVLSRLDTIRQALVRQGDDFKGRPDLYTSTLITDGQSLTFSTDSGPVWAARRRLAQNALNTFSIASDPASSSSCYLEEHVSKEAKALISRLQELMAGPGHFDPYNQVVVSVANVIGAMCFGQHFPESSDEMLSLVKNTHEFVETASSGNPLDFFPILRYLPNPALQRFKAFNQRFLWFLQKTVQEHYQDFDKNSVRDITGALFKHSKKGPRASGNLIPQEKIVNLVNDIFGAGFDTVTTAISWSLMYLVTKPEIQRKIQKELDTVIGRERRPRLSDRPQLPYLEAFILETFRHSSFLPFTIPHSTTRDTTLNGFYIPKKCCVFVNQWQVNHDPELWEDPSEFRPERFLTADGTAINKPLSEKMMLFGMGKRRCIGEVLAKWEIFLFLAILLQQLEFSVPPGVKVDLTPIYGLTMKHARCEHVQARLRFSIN

Cytochrome P450 2C9 = Cytochrome P450 2C9 (Homo sapiens, UniProt P11712); assay: Inhibition of CYP2C9 (unknown origin) by fluorescence detection method; format: ADME
Chain of Cytochrome P450 2C9 (P11712 whole entry): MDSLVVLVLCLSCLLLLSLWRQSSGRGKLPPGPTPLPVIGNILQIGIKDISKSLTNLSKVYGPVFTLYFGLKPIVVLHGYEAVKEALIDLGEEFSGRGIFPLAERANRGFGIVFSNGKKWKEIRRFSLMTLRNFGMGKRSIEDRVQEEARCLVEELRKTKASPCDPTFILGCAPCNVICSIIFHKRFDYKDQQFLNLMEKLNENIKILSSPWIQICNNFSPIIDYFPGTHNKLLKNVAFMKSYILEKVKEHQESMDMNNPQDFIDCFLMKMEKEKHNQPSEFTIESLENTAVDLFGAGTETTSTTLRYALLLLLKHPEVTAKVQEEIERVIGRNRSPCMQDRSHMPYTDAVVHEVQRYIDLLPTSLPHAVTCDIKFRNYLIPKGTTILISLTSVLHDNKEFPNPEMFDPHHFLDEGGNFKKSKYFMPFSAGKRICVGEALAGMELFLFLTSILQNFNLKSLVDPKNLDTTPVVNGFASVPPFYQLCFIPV

Cytochrome P450 3A4 = Cytochrome P450 3A4 (Homo sapiens, UniProt P08684); assay: Inhibition of CYP3A4 (unknown origin) by fluorescence detection method; format: ADME
Chain of Cytochrome P450 3A4 (P08684 whole entry): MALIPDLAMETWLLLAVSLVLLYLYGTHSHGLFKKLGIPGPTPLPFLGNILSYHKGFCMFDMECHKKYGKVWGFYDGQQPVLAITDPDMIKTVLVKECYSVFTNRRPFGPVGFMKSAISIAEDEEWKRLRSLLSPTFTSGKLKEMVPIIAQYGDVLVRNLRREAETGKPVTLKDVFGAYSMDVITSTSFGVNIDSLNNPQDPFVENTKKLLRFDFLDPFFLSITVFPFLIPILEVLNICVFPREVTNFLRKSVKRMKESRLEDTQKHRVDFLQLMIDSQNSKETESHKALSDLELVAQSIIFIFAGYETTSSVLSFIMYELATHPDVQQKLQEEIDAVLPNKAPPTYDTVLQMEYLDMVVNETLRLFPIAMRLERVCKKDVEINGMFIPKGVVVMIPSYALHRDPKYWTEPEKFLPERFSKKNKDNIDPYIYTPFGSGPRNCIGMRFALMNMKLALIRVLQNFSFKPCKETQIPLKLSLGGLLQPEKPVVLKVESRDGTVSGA

[14] = Metabolic stability in mouse liver microsomes assessed as compound remaining at 5 uM after 60 mins; format: ADME, Microsome; conditions: read-out: Stability
In short: (§5)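 Compound at 5 µM incubated 60 min with mouse, rat, dog or human liver microsomes, in duplicate; result given as percentage of parent remaining.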

[15] = Metabolic stability in rat liver microsomes assessed as compound remaining at 5 uM after 60 mins; format: ADME, Microsome; conditions: read-out: Stability; in short: as §5
[16] = Metabolic stability in dog liver microsomes assessed as compound remaining at 5 uM after 60 mins; format: ADME, Canis lupus familiaris, Microsome; conditions: read-out: Stability; in short: as §5
[17] = Metabolic stability in human liver microsomes assessed as compound remaining at 5 uM after 60 mins; format: ADME, Microsome; conditions: read-out: Stability; in short: as §5
Cathepsin S [18] = biological target: T1, Cathepsin S; assay: Inhibition of cathepsin-S in human Jiyoye cells assessed as conversion of invariant chain Lip10 to CLIP; format: cell-based
In short: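 Jiyoye cells were stimulated with IFN-γ and treated with the inhibitor at 1, 10, 100 and 1000 nM, alongside untreated controls. The read-out was Lip10 accumulation.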

Compound: CCC(NC(=O)[C@@H]1C[C@@H](S(=O)(=O)c2ccccc2)CN1C(=O)c1ccncc1)C(=O)c1nc2ccccc2o1 (stereo not given in full)
IC50 (Cathepsin S [1]): 3.3 nM

Compound: CC[C@H](NC(=O)[C@@H]1C[C@@H](S(=O)(=O)c2ccccc2)CN1C(C)=O)C(=O)c1nc2ccccc2o1
Activity (Mus musculus): Active | bioavailability [2]: 48.6% | Cmax [3]: 3820 ng/mL | half-life [4]: 3.7 h | AUC(0-t) [5]: 5050 ng·h/mL | bioavailability [6]: 64.8% | half-life [7]: 2.1 h | Cmax [8]: 3520 ng/mL | AUC(0-t) [9]: 7250 ng·h/mL | bioavailability [10]: 28.7% | half-life [11]: 1.6 h | Cmax [12]: 1910 ng/mL | AUC(0-t) [13]: 1030 ng·h/mL | IC50 (Cytochrome P450 2D6): > 20000 nM | IC50 (Cytochrome P450 2C19): > 20000 nM | IC50 (Cytochrome P450 1A2): > 20000 nM | IC50 (Cytochrome P450 2C9): 5000 nM | IC50 (Cytochrome P450 3A4): 9950 nM | remaining at 1 h, 5 µM [14]: 37% | remaining at 1 h, 5 µM [15]: 37% | remaining at 1 h, 5 µM [16]: 47% | remaining at 1 h, 5 µM [17]: 70% | inhibition (Cathepsin S [18]): Active | IC50 (Cathepsin K): > 10000 nM | IC50 (Cathepsin S [1]): 3.3 nM | IC50 (Cathepsin B): > 10000 nM

Compound: CCC(NC(=O)[C@@H]1C[C@@H](S(=O)(=O)c2ccccc2)CN1c1ccccc1)C(=O)c1nc2ccccc2o1 (stereo not given in full)
IC50 (Cathepsin S [1]): 12.4 nM

Compound: CCC(NC(=O)[C@@H]1C[C@@H](S(=O)(=O)c2ccc(F)cc2)CN1C(C)=O)C(=O)c1nc2ccccc2o1 (stereo not given in full)
IC50 (Cathepsin S [1]): 3.2 nM

Compound: CCC(NC(=O)[C@@H]1C[C@@H](S(=O)(=O)c2ccccc2)CN1C(C)=O)C(=O)c1nc2ccccc2o1 (stereo not given in full)
IC50 (Cathepsin S [1]): 3.3 nM

Compound: CCC(NC(=O)[C@@H]1C[C@@H](S(=O)(=O)c2ccccc2)CN1C(=O)c1cccc(Cl)c1)C(=O)c1nc2ccccc2o1 (stereo not given in full)
IC50 (Cathepsin K): > 1000 nM | IC50 (Cathepsin S [1]): 1.1 nM | IC50 (Cathepsin B): > 1000 nM

Compound: CCC(NC(=O)[C@@H]1C[C@@H](S(=O)(=O)c2ccccc2)CN1C(=O)c1ccc(Cl)cc1)C(=O)c1nc2ccccc2o1 (stereo not given in full)
IC50 (Cathepsin S [1]): 2 nM

Further lines, results first:

IC50 (Cathepsin S [1]): 24.6 nM
Compound: CC(=O)N1C[C@H](S(=O)(=O)c2ccccc2)C[C@H]1C(=O)NC(C(=O)c1nc2ccccc2o1)C(C)C (stereo not given in full)

IC50 (Cathepsin K): > 10000 nM | IC50 (Cathepsin S [1]): 3.3 nM | IC50 (Cathepsin B): > 10000 nM
Compound: CCC(NC(=O)[C@@H]1C[C@@H](S(=O)(=O)c2ccccc2)CN1C(=O)C1CCCCC1)C(=O)c1nc2ccccc2o1 (stereo not given in full)

IC50 (Cathepsin S [1]): > 1000 nM
Compound: CCC(NC(=O)[C@@H]1C[C@@H](Oc2ccccc2)CN1C(C)=O)C(=O)c1nc2ccccc2o1 (stereo not given in full)

IC50 (Cathepsin S [1]): 20.7 nM
Compound: CCC(NC(=O)[C@@H]1C[C@@H](Sc2ccccc2)CN1C(C)=O)C(=O)c1nc2ccccc2o1 (stereo not given in full)

IC50 (Cathepsin S [1]): 45.4 nM
Compound: CCC(NC(=O)[C@@H]1C[C@@H](S(=O)(=O)c2ccccc2)CN1CC(C)=O)C(=O)c1nc2ccccc2o1 (stereo not given in full)

IC50 (Cathepsin S [1]): 18.1 nM
Compound: CC(=O)N1C[C@H](S(=O)(=O)c2ccccc2)C[C@H]1C(=O)NC(C)C(=O)c1nc2ccccc2o1 (stereo not given in full)

IC50 (Cathepsin S [1]): 36.6 nM
Compound: O=C(CNC(=O)[C@@H]1C[C@@H](S(=O)(=O)c2ccccc2)CN1C(=O)C1CCCCC1)c1nc2ccccc2o1

IC50 (Cathepsin S [1]): 83.7 nM
Compound: CCC(NC(=O)[C@@H]1C[C@@H]([S@](=O)c2ccccc2)CN1C(C)=O)C(=O)c1nc2ccccc2o1 (stereo not given in full)

IC50 (Cathepsin S [1]): 156 nM
Compound: CCC(NC(=O)[C@@H]1C[C@@H](S(=O)(=O)c2ccccc2)CN1)C(=O)c1nc2ccccc2o1 (stereo not given in full)
